In ChEMBL document CHEMBL1145920 (J Med Chem, 2003):
Converted amounts (≈) assume the structure as drawn.

Assays:
[1] = target: T1, Vascular endothelial growth factor receptor 2 (Homo sapiens, UniProt P35968); assay: Inhibition of Vascular endothelial growth factor receptor 2 autophosphorylation by VEGF in human umbilical vein endothelial cells (HUVECs) at 10 nM; type: cell-based; conditions: HUVEC
In short: (§1)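 Subconfluent HUVECs serum-starved 1 h at 37 °C in EBM-2 with 0.05% BSA, with drug or DMSO present, then stimulated with 10 ng/mL human VEGF for 5 min. Lysates protein-normalized, anti-VEGF-R2 immunoprecipitated, run on SDS-PAGE, antiphosphotyrosine immunoblot, ECL.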

[2] = target: T1, Vascular endothelial growth factor receptor 2; assay: Inhibition of Vascular endothelial growth factor receptor 2 autophosphorylation by VEGF in human umbilical vein endothelial cells (HUVECs) at 100 nM; type: cell-based; conditions: HUVEC; in short: as §1
[3] = target: T1, Vascular endothelial growth factor receptor 2; assay: In vitro inhibitory concentration against human vascular endothelial growth factor receptor 2
In short: (§2)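 Baculovirus-expressed human kinase cytoplasmic domains; ELISA-type assay with time-resolved fluorescence readout (Eu-N1 antiphosphotyrosine antibody). […] For VEGF-R2, PLC-γ/GST fusion substrate and 15 min at 37 °C.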

Mus musculus [4] = assay: Antitumor activity against SVR tumor growth in mice by administration of 23.8 mg/kg b.i.d.; type: functional; conditions: oral
In short: (§3)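 Female athymic nu/nu mice, 6–8 weeks old; 1×10^6 SVR murine angiosarcoma cells implanted sc in right flank with Matrigel (1:1 v/v). At tumor volumes of 80–180 mm³, randomized (usually 8–10/group) and dosed orally b.i.d. (T = 0, 8 h), 0.35–23.8 mg/kg at 100 μL/dose; vehicles PG:Tween 80 (1:1) or 1% HOAc. Caliper tumor volumes every 3–4 days; Mann–Whitney test.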

[5] = target: T1, Vascular endothelial growth factor receptor 2; assay: Inhibition of Vascular endothelial growth factor receptor 2 autophosphorylation by VEGF in human umbilical vein endothelial cells (HUVECs) at 200 nM; type: cell-based; conditions: HUVEC; in short: as §1
[6] = target: T1, Vascular endothelial growth factor receptor 2; assay: Inhibition of Vascular endothelial growth factor receptor 2 autophosphorylation by VEGF in human umbilical vein endothelial cells (HUVECs) at 50 nM; type: cell-based; conditions: HUVEC; in short: as §1
[7] = Plasma level in rats at 30 mg/kg; type: ADME, organism-based; parameters: dose 30 mg/kg; conditions: rat
In short: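 Fasted adult male Sprague–Dawley rats (n = 3) given a single oral gavage dose at 2 mL/kg in 3:1 gelucire/PG vehicle. Plasma prepared by acetonitrile protein precipitation and analyzed by HPLC–tandem MS.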

[8] = Solubility was determined; type: physicochemical
[9] = target: Cyclin-dependent kinase 1/cyclin B (Homo sapiens, UniProt P06493); assay: Inhibition of Cyclin-dependent kinase 1-cyclin B; type: protein-complex assay
In short: (§4)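 Enzymes were baculovirus-expressed recombinant human cytoplasmic domains: CDK1/cyclinB and CHK1.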

[10] = target: Fibroblast growth factor receptor 1 (Homo sapiens, UniProt P11362); assay: Inhibition of Fibroblast growth factor receptor 1
Mus musculus [11] = assay: Inhibition of murine SVR angiosarcoma in mice administered b.i.d. for 10 days; type: functional; conditions: oral, 240 h, read-out: MED; in short: as §3
Mus musculus [12] = assay: In vivo antitumor activity against SVR tumor growth in nude mice by oral administration of 10 mg/kg b.i.d. for 10 days; type: functional; conditions: 240 h; in short: as §3
Mus musculus [13] = assay: Antitumor activity against SVR tumor growth in mice by administration of 20 mg/kg b.i.d.; type: functional; conditions: oral; in short: as §3
[14] = target: Mitogen-activated protein kinase 14 (Homo sapiens, UniProt Q16539); assay: Inhibition of Mitogen-activated protein kinase p38 alpha
In short: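 Enzyme was activated recombinant human GST-p38α.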

[15] = target: Protein kinase C, PKC; classical (Rattus norvegicus, UniProt P05696+P68403+P63319); assay: Inhibition of rat brain Protein kinase C
In short: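 Enzyme was purified rat brain PKC, a mixture of the Ca2+-dependent α, β and γ isozymes.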

[16] = target: Serine/threonine-protein kinase Chk2 (Homo sapiens, UniProt O96017); assay: Inhibition of Serine/threonine-protein kinase Chk2 (CDS1 receptor)
[17] = target: T2, Serine/threonine-protein kinase Chk1 (Homo sapiens, UniProt O14757); assay: Inhibition of Serine/threonine-protein kinase Chk1; in short: as §4
T2 sequence (O14757 whole entry): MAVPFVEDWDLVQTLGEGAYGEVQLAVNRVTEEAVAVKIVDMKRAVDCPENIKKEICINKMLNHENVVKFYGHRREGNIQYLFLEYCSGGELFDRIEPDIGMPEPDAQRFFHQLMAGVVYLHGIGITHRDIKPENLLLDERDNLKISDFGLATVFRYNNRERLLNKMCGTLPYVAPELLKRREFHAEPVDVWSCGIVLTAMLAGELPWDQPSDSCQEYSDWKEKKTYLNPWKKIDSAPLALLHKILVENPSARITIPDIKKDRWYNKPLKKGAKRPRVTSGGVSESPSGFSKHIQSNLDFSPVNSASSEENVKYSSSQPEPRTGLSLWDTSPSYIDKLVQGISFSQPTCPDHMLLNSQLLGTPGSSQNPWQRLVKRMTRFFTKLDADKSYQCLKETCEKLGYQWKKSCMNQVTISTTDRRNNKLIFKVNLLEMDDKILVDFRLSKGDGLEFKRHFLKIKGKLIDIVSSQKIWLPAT

[18] = target: Vascular endothelial growth factor receptor 3 (Homo sapiens, UniProt P35916); assay: Inhibition of Vascular endothelial growth factor receptor 3
In short: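 Recombinant human VEGF-R3 cytoplasmic domain was expressed in baculovirus-infected insect cells and assayed by ELISA as for VEGF-R2, with PLC-γ/GST fusion substrate. […] Read-out was Eu-antiphosphotyrosine time-resolved fluorescence.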

[19] = target: Vascular endothelial growth factor receptor 1 (Homo sapiens, UniProt P17948); assay: Inhibition of Vascular endothelial growth factor receptor 1; in short: as §2
Angiopoietin-1 receptor = Angiopoietin-1 receptor (Homo sapiens, UniProt Q02763); assay: Inhibition of Tyrosine protein kinase receptor TIE-2; in short: as §2
[20] = target: T3, Receptor-type tyrosine-protein kinase FLT3 (Homo sapiens, UniProt P36888); assay: Inhibition of Tyrosine-protein kinase receptor FLT3 (fms-related tyrosine kinase 3) receptor
T3 sequence (P36888 whole entry): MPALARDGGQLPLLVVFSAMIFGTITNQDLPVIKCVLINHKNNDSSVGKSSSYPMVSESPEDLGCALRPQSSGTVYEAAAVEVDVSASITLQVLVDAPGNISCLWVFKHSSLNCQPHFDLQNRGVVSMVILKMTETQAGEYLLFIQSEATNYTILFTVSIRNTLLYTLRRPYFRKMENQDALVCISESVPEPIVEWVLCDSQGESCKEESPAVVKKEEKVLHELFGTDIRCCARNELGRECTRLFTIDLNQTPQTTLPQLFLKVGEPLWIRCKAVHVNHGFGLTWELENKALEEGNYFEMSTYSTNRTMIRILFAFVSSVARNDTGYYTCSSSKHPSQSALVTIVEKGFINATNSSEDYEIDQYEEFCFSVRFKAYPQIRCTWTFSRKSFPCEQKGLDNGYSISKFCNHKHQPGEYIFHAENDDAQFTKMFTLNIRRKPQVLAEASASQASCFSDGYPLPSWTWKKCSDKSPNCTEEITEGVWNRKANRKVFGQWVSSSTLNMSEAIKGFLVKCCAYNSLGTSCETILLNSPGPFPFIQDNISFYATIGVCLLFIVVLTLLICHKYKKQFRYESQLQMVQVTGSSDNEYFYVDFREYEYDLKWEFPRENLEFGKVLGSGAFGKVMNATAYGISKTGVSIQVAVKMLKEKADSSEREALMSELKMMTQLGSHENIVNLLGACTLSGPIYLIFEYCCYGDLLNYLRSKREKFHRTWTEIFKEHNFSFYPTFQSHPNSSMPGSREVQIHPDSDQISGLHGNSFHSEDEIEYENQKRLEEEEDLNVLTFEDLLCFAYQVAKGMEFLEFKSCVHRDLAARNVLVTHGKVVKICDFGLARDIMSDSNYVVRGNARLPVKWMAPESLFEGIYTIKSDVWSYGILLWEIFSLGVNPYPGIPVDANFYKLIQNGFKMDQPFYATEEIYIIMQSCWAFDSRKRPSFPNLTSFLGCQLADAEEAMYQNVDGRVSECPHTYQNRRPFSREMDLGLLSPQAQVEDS
In short: (§5)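 Recombinant human cytoplasmic kinase domains (TrkA, Flt-3) expressed in baculovirus-infected insect cells. […] Eu-N1 antiphosphotyrosine detection by time-resolved fluorescence.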

[21] = target: Mitogen-activated protein kinase 8 (Homo sapiens, UniProt P45983); assay: Inhibition of c-Jun N-terminal kinase 1-beta 1
[22] = target: High affinity nerve growth factor receptor (Homo sapiens, UniProt P04629); assay: Inhibition of TrkA receptor; in short: as §5
[23] = target: T1, Vascular endothelial growth factor receptor 2; assay: Inhibition of human Vascular endothelial growth factor receptor 2
In short: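 Baculovirus-expressed recombinant human VEGF-R2 cytoplasmic domain was assayed by ELISA with a GST–phospholipase C-γ fusion substrate. […] Eu-N1 antiphosphotyrosine was added for 1 h at 37 °C and read by time-resolved fluorescence. IC50 came from nonlinear sigmoidal fits, averaging at least 3 determinations.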

[24] = target: Mast/stem cell growth factor receptor Kit (Homo sapiens, UniProt P10721); assay: Inhibition of Proto-oncogene tyrosine-protein kinase Kit
[25] = target: T1, Vascular endothelial growth factor receptor 2; conditions: HUVEC, 100 nM
[26] = target: T1, Vascular endothelial growth factor receptor 2; conditions: HUVEC, 10 nM
[27] = target: T4, Vascular endothelial growth factor receptor (Homo sapiens) (UniProt P17948+P35916+P35968); conditions: HUVEC, 100 nM
[28] = target: T4, Vascular endothelial growth factor receptor (Homo sapiens); conditions: HUVEC, 40 nM
[29] = target: T4, Vascular endothelial growth factor receptor (Homo sapiens); conditions: Capillary, HUVEC, 400 nM

T4 sequence (P17948 whole entry, looked up): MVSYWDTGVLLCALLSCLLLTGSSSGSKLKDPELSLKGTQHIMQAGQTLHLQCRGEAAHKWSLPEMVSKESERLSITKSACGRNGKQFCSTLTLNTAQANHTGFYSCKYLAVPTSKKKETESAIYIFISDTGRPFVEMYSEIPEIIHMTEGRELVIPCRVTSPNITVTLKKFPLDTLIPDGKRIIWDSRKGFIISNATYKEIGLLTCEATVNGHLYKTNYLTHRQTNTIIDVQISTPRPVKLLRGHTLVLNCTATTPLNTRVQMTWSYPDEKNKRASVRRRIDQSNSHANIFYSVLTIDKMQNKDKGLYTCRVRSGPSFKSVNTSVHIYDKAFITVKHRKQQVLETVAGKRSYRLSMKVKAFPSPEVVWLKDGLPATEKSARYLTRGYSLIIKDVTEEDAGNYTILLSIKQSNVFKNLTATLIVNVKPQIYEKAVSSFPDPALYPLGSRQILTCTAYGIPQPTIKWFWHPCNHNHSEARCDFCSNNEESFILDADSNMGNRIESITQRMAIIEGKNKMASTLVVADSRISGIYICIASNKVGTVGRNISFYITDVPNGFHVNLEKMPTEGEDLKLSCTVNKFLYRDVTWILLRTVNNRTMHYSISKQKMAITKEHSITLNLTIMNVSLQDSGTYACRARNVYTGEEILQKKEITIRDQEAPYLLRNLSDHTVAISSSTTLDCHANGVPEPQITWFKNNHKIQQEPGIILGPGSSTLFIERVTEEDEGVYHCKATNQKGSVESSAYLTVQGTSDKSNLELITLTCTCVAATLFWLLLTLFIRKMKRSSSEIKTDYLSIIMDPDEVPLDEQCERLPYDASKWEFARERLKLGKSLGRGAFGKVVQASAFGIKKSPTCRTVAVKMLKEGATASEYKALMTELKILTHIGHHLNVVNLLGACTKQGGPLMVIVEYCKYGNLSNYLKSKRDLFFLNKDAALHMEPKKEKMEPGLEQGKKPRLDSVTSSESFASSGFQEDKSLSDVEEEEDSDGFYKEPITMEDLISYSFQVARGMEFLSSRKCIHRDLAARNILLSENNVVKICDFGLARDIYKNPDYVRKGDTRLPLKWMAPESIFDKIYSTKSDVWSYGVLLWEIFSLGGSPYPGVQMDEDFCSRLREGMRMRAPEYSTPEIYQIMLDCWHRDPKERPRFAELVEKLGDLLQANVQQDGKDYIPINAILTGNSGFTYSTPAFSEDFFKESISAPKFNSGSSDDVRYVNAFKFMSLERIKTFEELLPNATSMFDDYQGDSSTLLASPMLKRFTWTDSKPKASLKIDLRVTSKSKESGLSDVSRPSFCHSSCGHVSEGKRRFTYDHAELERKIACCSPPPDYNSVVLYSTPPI
T4 sequence (P35916 whole entry, looked up): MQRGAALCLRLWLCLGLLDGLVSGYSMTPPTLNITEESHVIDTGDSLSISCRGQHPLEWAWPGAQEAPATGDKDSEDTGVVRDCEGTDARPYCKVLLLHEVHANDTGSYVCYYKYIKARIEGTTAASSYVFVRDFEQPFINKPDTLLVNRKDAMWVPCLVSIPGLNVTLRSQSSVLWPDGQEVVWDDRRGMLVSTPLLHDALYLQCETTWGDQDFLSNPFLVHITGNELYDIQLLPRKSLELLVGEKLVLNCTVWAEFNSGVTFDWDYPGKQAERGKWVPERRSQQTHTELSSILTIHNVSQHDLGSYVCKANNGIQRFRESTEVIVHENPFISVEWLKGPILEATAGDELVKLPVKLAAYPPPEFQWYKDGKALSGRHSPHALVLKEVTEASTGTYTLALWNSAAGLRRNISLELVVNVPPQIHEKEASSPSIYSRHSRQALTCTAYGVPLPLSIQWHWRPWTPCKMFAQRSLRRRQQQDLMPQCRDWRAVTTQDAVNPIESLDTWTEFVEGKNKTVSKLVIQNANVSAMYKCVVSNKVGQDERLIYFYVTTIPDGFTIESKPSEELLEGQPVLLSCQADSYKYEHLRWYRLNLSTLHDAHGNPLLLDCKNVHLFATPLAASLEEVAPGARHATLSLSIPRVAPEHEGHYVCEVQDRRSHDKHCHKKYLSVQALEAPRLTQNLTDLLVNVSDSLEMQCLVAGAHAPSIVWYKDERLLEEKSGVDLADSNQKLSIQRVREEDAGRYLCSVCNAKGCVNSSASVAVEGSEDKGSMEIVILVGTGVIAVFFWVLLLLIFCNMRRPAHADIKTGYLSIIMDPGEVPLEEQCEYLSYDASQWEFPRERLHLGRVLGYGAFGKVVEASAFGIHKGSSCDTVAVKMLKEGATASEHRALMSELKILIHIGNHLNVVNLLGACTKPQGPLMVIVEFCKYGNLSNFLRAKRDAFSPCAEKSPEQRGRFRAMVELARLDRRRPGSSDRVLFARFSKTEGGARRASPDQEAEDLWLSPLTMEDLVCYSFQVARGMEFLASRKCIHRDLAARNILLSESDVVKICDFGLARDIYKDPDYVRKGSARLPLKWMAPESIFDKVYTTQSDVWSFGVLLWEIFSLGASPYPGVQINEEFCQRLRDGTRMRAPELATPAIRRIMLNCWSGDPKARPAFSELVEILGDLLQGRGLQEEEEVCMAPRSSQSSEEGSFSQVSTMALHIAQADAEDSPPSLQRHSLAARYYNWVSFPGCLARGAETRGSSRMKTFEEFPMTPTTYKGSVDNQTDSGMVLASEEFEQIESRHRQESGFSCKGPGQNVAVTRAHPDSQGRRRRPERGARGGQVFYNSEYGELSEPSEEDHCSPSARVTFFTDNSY
T4 sequence (P35968 whole entry, looked up): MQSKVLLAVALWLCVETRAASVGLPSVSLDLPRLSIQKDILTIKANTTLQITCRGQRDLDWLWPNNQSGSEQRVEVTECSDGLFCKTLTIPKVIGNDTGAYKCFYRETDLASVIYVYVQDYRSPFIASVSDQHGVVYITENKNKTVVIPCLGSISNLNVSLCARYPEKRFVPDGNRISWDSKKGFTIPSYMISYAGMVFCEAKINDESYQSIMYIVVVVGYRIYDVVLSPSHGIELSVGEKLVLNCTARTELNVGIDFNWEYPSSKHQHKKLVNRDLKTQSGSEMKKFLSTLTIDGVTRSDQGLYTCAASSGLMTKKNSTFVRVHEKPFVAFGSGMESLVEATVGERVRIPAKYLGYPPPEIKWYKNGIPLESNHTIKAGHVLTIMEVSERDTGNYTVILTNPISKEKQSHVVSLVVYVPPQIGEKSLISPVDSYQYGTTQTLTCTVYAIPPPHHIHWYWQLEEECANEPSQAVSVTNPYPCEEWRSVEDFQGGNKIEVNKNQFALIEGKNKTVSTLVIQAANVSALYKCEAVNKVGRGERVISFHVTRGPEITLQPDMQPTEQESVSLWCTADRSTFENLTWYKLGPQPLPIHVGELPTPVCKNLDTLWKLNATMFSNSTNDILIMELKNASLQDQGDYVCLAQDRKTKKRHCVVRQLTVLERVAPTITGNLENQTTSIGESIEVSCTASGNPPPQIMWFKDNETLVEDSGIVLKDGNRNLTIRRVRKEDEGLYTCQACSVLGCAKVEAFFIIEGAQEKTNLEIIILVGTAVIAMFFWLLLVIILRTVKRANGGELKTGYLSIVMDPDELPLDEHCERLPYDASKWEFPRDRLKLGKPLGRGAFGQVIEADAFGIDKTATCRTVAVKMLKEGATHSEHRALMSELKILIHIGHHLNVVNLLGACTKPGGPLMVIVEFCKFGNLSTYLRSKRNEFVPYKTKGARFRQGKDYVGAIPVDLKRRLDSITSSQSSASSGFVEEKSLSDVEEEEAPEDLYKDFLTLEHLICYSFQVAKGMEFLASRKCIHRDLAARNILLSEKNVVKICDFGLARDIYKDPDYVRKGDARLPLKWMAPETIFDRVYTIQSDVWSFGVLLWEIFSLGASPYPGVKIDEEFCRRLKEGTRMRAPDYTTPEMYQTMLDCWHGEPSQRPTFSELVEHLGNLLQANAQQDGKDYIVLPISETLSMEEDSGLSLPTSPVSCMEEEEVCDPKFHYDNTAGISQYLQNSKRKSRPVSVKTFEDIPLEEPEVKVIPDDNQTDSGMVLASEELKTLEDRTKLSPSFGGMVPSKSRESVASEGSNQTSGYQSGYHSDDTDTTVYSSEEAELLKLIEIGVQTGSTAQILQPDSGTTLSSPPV
T1 sequence (P35968 whole entry): as the sequence (P35968 whole entry, looked up) above
Chain of Fibroblast growth factor receptor 1 (P11362 whole entry): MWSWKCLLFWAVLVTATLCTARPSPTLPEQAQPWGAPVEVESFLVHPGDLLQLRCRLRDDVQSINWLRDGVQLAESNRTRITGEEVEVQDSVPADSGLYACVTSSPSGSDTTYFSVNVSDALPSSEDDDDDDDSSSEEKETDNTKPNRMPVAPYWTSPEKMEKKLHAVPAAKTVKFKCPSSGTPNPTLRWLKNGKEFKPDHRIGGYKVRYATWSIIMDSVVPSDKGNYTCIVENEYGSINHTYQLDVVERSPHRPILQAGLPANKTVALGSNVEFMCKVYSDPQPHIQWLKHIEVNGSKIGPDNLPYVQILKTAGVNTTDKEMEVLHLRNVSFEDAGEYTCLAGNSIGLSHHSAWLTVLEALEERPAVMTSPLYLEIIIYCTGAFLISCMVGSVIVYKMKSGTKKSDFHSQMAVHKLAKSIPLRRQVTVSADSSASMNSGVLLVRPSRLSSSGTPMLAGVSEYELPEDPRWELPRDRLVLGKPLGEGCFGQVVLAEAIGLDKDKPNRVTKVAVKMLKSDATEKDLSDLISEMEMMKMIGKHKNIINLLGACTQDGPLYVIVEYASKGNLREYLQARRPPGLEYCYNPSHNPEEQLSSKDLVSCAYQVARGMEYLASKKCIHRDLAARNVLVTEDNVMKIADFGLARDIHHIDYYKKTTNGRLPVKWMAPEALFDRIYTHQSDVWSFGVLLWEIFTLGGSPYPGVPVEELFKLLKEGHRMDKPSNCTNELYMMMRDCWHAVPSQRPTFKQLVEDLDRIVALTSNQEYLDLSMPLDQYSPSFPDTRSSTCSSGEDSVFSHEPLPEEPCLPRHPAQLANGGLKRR
Chain of Vascular endothelial growth factor receptor 1 (P17948 whole entry): as the sequence (P17948 whole entry, looked up) above
Chain of Vascular endothelial growth factor receptor 3 (P35916 whole entry, the tested form may be a part): as the sequence (P35916 whole entry, looked up) above

## CCOCc1ccc2c(c1)c1c3c(c4c(c1n2CCCO)Cc1ccccc1-4)C(=O)NC3
[1]
  inhibition: 75%
[2]
  inhibition: 100%

## CC(C)CCOCc1ccc2c(c1)c1c3c(c4c(c1n2CCCO)Cc1ccccc1-4)C(=O)NC3
[3]
  IC50: 276 nM

## Cc1ccc2c(c1)c1c3c(c4c(c1n2CCCO)Cc1ccccc1-4)C(=O)NC3
[3]
  IC50: 163 nM

## CC(C)OCc1ccc2c(c1)c1c3c(c4c(c1n2CCCOC(=O)CN(C)C)Cc1ccccc1-4)C(=O)NC3 [CEP-7055]
Mus musculus [4]
  inhibition in vivo at 23.8 mg/kg: 70%

## O=C1NCc2c1c1c(c3c2c2cc(Br)ccc2n3CCCO)Cc2ccccc2-1
[3]
  IC50: 104 nM

## O=C1NCc2c1c1c(c3[nH]c4ccccc4c23)Cc2ccccc2-1
[3]
  IC50: 110 nM

## CCCCOCc1ccc2c(c1)c1c3c(c4c(c1n2CCCO)Cc1ccccc1-4)C(=O)NC3
[5]
  inhibition: 100%

## COC(C)c1ccc2c(c1)c1c3c(c4c(c1n2CCCO)Cc1ccccc1-4)C(=O)NC3 (configuration not stated)
[1]
  inhibition: 25%
[2]
  inhibition: 100%

## CC[C@H](C)OCc1ccc2c(c1)c1c3c(c4c(c1n2CCCO)Cc1ccccc1-4)C(=O)NC3
[6]
  inhibition: 100%

## CC(=O)c1ccc2c(c1)c1c3c(c4c(c1n2CCCO)Cc1ccccc1-4)C(=O)NC3
[3]
  IC50: 187 nM

## CC(C)(C)OCc1ccc2c(c1)c1c3c(c4c(c1n2CCCO)Cc1ccccc1-4)C(=O)NC3
[1]
  inhibition: 100%
[6]
  inhibition: 100%

## CC(C)SCc1ccc2c(c1)c1c3c(c4c(c1n2CCCO)Cc1ccccc1-4)C(=O)NC3
[5]
  inhibition: 100%

## O=Cc1ccc2c(c1)c1c3c(c4c(c1n2CCCO)Cc1ccccc1-4)C(=O)NC3
[3]
  IC50: 105 nM

## CCSCc1ccc2c(c1)c1c3c(c4c(c1n2CCCO)Cc1ccccc1-4)C(=O)NC3
[5]
  inhibition: 100%

## CC[C@@H](C)OCc1ccc2c(c1)c1c3c(c4c(c1n2CCCO)Cc1ccccc1-4)C(=O)NC3
[6]
  inhibition: 100%

## CC(C)OCc1ccc2[nH]c3c4c(c5c(c3c2c1)CNC5=O)-c1ccccc1C4
[3]
  IC50: 55 nM

## O=C1NCc2c3c(c4[nH]c5ccccc5c4c21)Cc1ccccc1-3
[3]
  IC50: 414 nM

## CCC(CC)OCc1ccc2c(c1)c1c3c(c4c(c1n2CCCO)Cc1ccccc1-4)C(=O)NC3
[3]
  IC50: 35 nM

## CC(C)OCc1ccc2c(c1)c1c3c(c4c(c1n2CCCO)Cc1ccccc1-4)C(=O)NC3 [CEP-5214]
[7]
  Cmax: 100 ng/mL
[8]
  solubility: 10 µg/mL (≈ 22.7 µM)
[9]
  IC50: > 10000 nM
[10]
  IC50: 162 nM
Mus musculus [11]
  minimal effective dose: 3 mg/kg
Mus musculus [12]
  inhibition in vivo at 10 mg/kg: 57%
Mus musculus [13]
  inhibition in vivo at 20 mg/kg: 70%
[14]
  IC50: > 10000 nM
[15]
  IC50: > 10000 nM
[16]
  IC50: > 3000 nM
[17]
  IC50: > 3000 nM
[18]
  IC50: 4 nM
[19]
  IC50: 16 nM
Angiopoietin-1 receptor
  IC50: > 10000 nM
[20]
  IC50: 1.6 nM
[21]
  IC50: 448 nM
[22]
  IC50: > 3000 nM
[23]
  IC50: 8 nM
[24]
  IC50: 57 nM
[25]
  inhibition: 100%
[26]
  inhibition: 75%
[27]
  inhibition: 75%
[28]
  inhibition: 21%
[29]
  inhibition: 89%

## CC(C)[S+]([O-])Cc1ccc2c(c1)c1c3c(c4c(c1n2CCCO)Cc1ccccc1-4)C(=O)NC3 (configuration not stated)
[3]
  IC50: 309 nM

## CCCOCc1ccc2c(c1)c1c3c(c4c(c1n2CCCO)Cc1ccccc1-4)C(=O)NC3
[5]
  inhibition: 100%
